{"source": "ChEMBL document CHEMBL1932952", "about": "“Synthesis and biochemical analysis of 2,2,3,3,4,4,5,5,6,6,7,7-dodecafluoro-N-hydroxy-octanediamides as inhibitors of human histone deacetylases” (Bioorg Med Chem, 2012)", "key": {"[1]": {"target": "T1, Histone deacetylase-like amidohydrolase (Alcaligenes sp. (strain DSM 11172) (Bordetella sp. (strain FB188)), UniProt Q70I53)", "T1 sequence (Q70I53 whole entry)": "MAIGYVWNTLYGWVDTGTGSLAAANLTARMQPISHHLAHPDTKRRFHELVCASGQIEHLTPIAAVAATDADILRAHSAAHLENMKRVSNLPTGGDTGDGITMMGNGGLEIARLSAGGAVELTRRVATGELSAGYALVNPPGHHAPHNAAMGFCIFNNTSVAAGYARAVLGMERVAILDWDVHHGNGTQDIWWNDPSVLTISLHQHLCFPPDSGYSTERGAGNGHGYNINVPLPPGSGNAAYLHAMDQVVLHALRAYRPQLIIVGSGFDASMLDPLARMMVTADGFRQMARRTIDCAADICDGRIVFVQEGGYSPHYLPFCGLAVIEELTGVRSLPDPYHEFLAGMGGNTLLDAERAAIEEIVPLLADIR", "test": "Inhibition of Bordetella FB188 HDAH using Boc-L-Lys(acetyl)-MCA as substrate by fluorogenic enzymatic assay"}, "[2]": {"target": "Histone deacetylase 1 (Homo sapiens, UniProt Q13547)", "sequence (Q13547 whole entry)": "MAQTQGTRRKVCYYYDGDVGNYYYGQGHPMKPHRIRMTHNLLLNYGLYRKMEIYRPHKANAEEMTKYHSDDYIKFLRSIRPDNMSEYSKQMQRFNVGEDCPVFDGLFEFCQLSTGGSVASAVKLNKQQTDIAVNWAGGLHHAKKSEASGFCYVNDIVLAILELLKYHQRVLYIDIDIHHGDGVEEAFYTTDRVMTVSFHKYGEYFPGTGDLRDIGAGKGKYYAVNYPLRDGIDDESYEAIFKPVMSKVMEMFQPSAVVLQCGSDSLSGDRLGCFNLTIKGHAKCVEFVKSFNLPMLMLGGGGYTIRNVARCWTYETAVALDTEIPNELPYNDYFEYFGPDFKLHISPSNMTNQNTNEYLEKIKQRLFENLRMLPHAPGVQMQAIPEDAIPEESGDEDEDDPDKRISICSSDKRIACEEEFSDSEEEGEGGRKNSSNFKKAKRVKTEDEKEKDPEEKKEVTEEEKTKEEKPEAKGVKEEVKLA", "test": "Inhibition of recombinant human HDAC1 using Boc-L-Lys(acetyl)-MCA as substrate by fluorogenic enzymatic assay"}, "[3]": {"target": "Histone deacetylase", "test": "Inhibition of HDAC in human K562 cells using Boc-L-Lys(acetyl)-MCA as substrate by fluorogenic cellular assay", "type": "cell-based", "procedure,_shortened": "(§1)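 K562 cells were grown in RPMI with 10% FCS, L-glutamine and gentamycin, then pelleted. Lysis in 50 mM Tris–HCl pH 8.5, 1 M NaCl, 1 mM MgCl₂, Triton X-100 (up to 5× pellet volume), 2 h at 37 °C. The diluted lysate replaces recombinant enzyme in the two-step fluorogenic trypsin-coupled assay with substrate at 20 µM final. Read-out is AMC fluorescence (ex 390, em 460 nm), giving IC50.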"}, "[4]": {"target": "Histone deacetylase", "test": "Inhibition of HDAC in human K562 cells using Boc-L-Lys(trifluoroacetyl)-MCA as substrate by fluorogenic cellular assay", "type": "cell-based", "procedure,_shortened": "as §1"}, "[5]": {"target": "T2, Histone deacetylase 7 (Homo sapiens, UniProt Q8WUI4)", "T2 sequence (Q8WUI4 whole entry)": "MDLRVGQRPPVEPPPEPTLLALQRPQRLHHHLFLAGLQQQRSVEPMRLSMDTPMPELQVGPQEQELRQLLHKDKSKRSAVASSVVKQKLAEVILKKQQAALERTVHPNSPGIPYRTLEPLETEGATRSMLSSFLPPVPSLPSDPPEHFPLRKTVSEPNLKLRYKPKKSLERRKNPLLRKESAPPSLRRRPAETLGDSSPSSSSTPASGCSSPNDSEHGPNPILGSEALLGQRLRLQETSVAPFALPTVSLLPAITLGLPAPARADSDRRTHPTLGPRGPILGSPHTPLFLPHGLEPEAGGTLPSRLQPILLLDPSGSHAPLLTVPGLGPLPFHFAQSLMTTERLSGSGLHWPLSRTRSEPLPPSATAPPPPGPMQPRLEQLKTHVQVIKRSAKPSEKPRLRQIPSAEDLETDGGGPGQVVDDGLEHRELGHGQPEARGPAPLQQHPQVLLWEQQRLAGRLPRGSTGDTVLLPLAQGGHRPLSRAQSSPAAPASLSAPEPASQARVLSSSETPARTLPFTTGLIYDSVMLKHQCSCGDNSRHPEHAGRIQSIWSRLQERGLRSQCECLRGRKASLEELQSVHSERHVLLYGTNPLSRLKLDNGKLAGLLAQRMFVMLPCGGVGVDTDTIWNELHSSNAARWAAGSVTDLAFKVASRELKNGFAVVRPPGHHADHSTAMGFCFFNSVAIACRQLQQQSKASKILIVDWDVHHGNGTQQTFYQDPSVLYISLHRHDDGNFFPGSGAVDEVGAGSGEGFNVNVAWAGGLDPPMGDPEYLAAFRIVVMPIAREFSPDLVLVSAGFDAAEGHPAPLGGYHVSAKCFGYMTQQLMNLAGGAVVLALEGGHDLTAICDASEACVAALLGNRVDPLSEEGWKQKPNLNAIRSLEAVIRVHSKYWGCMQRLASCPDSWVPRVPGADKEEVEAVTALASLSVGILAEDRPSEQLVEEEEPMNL", "test": "Inhibition of recombinant human HDAC7 using Boc-L-Lys(trifluoroacetyl)-MCA as substrate by fluorogenic enzymatic assay"}, "[6]": {"target": "T3, Histone deacetylase 8 (Homo sapiens) (UniProt Q9BY41)", "T3 sequence (whole entry)": "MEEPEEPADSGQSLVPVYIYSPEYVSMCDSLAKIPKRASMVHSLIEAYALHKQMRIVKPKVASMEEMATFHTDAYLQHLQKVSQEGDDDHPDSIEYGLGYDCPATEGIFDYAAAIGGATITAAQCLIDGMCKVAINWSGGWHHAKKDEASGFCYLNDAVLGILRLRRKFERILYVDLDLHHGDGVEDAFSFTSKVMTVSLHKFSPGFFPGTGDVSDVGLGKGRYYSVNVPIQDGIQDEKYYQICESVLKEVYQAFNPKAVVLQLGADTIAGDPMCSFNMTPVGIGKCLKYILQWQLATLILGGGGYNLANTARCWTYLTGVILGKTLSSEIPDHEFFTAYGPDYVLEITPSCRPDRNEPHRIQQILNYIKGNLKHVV", "test": "Ratio of SAHA Kd to compound Kd for recombinant human HDAC8"}, "[7]": {"target": "T4, Histone deacetylase 7 (Homo sapiens) (UniProt Q8WUI4)", "T4 sequence (whole entry)": "T2 sequence (Q8WUI4 whole entry)", "test": "Ratio of SAHA Kd to compound Kd for recombinant human HDAC7"}, "[8]": {"target": "T5, Histone deacetylase 8 (Homo sapiens, UniProt Q9BY41)", "T5 sequence (Q9BY41 whole entry)": "T3 sequence (whole entry)", "test": "Inhibition of recombinant human HDAC8 using Boc-L-Lys(trifluoroacetyl)-MCA as substrate by fluorogenic enzymatic assay"}, "[9]": {"target": "T6, Protein deacetylase HDAC6 (Homo sapiens, UniProt Q9UBN7)", "T6 sequence (Q9UBN7 whole entry)": "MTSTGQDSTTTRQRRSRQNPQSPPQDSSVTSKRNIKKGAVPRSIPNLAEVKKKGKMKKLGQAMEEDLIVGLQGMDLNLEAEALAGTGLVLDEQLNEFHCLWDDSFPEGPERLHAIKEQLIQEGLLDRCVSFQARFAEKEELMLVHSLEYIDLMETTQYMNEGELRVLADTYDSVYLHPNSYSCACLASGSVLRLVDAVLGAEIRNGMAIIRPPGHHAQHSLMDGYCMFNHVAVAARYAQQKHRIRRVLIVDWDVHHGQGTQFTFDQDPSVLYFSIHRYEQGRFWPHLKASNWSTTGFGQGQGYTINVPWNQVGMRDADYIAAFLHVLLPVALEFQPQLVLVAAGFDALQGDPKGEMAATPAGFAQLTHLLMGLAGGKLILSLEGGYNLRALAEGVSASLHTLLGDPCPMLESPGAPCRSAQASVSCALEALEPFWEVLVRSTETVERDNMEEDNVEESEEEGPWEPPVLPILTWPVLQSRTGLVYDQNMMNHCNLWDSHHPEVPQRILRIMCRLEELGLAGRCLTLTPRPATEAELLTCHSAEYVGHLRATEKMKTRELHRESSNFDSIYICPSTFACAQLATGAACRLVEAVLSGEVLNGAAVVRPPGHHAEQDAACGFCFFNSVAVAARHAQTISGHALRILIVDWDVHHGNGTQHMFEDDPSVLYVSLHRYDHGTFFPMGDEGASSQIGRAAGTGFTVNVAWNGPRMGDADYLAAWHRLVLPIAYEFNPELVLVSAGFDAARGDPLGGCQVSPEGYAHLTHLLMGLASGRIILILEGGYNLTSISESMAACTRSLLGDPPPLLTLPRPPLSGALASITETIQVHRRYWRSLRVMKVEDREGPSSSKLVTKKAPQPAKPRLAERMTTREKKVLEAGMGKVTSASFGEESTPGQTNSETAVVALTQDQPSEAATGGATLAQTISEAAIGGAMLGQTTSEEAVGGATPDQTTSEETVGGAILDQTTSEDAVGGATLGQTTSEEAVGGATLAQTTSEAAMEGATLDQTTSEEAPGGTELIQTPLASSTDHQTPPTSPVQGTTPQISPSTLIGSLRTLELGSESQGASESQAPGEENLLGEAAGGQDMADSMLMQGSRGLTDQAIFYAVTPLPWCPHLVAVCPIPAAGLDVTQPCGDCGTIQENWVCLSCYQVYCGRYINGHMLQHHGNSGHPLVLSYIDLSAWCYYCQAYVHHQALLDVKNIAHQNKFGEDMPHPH", "test": "Inhibition of recombinant human HDAC6 using Boc-L-Lys(acetyl)-MCA as substrate by fluorogenic enzymatic assay"}}, "data": [{"smiles": "O=C(NO)C(F)(F)C(F)(F)C(F)(F)C(F)(F)C(F)(F)C(F)(F)C(=O)Nc1nc(-c2ccccc2)cs1", "values": [{"measurement": "Kd", "setting": "[1]", "value": 2.2, "unit": "µM"}, {"measurement": "Kd", "setting": "[2]", "value": 2.6, "unit": "µM"}, {"measurement": "IC50", "setting": "[3]", "value": 30, "unit": "µM"}, {"measurement": "IC50", "setting": "[4]", "value": 14, "unit": "µM"}, {"measurement": "Kd", "setting": "[5]", "value": 1.4, "unit": "µM"}, {"measurement": "Ratio", "setting": "[6]", "value": 2}, {"measurement": "Ratio", "setting": "[7]", "value": 25}, {"measurement": "Kd", "setting": "[8]", "value": 1.5, "unit": "µM"}, {"measurement": "Kd", "setting": "[9]", "value": 5.4, "unit": "µM"}]}, {"smiles": "O=C(NO)C(F)(F)C(F)(F)C(F)(F)C(F)(F)C(F)(F)C(F)(F)C(=O)Nc1ccccc1", "values": [{"measurement": "Kd", "setting": "[1]", "value": 0.54, "unit": "µM"}, {"measurement": "Kd", "setting": "[2]", "value": 29, "unit": "µM"}, {"measurement": "IC50", "setting": "[3]", "value": "> 50", "unit": "µM"}, {"measurement": "IC50", "setting": "[4]", "value": 49, "unit": "µM"}, {"measurement": "Kd", "setting": "[5]", "value": 11, "unit": "µM"}, {"measurement": "Ratio", "setting": "[7]", "value": 3}, {"measurement": "Kd", "setting": "[8]", "value": 17, "unit": "µM"}, {"measurement": "Kd", "setting": "[9]", "value": 11, "unit": "µM"}]}, {"smiles": "CCc1cccc(NC(=O)C(F)(F)C(F)(F)C(F)(F)C(F)(F)C(F)(F)C(F)(F)C(=O)NO)c1", "values": [{"measurement": "Kd", "setting": "[1]", "value": 0.19, "unit": "µM"}, {"measurement": "Kd", "setting": "[2]", "value": 16, "unit": "µM"}, {"measurement": "IC50", "setting": "[3]", "value": "> 50", "unit": "µM"}, {"measurement": "IC50", "setting": "[4]", "value": 42, "unit": "µM"}, {"measurement": "Kd", "setting": "[5]", "value": 3, "unit": "µM"}, {"measurement": "Kd", "setting": "[8]", "value": 13, "unit": "µM"}, {"measurement": "Kd", "setting": "[9]", "value": 1.3, "unit": "µM"}]}, {"smiles": "O=C(NO)C(F)(F)C(F)(F)C(F)(F)C(F)(F)C(F)(F)C(F)(F)C(=O)Nc1ccc2ccccc2c1", "values": [{"measurement": "Kd", "setting": "[1]", "value": 0.16, "unit": "µM"}, {"measurement": "Kd", "setting": "[2]", "value": 12, "unit": "µM"}, {"measurement": "IC50", "setting": "[3]", "value": "> 50", "unit": "µM"}, {"measurement": "IC50", "setting": "[4]", "value": 45, "unit": "µM"}, {"measurement": "Kd", "setting": "[5]", "value": 11, "unit": "µM"}, {"measurement": "Kd", "setting": "[8]", "value": 49, "unit": "µM"}, {"measurement": "Kd", "setting": "[9]", "value": 6.8, "unit": "µM"}]}, {"smiles": "O=C(NO)C(F)(F)C(F)(F)C(F)(F)C(F)(F)C(F)(F)C(F)(F)C(=O)Nc1ccc(I)cc1", "values": [{"measurement": "Kd", "setting": "[1]", "value": 0.39, "unit": "µM"}, {"measurement": "Kd", "setting": "[2]", "value": 14, "unit": "µM"}, {"measurement": "IC50", "setting": "[3]", "value": "> 50", "unit": "µM"}, {"measurement": "IC50", "setting": "[4]", "value": "> 50", "unit": "µM"}, {"measurement": "Kd", "setting": "[5]", "value": 4.1, "unit": "µM"}, {"measurement": "Kd", "setting": "[8]", "value": 36, "unit": "µM"}, {"measurement": "Kd", "setting": "[9]", "value": 4.2, "unit": "µM"}]}]}
